# Measurements as given in ChEMBL document CHEMBL3526008, “Identification of amiodarone metabolites in human bile by ultraperformance liquid chromatography/quadrupole time-of-flight mass spectrometry” (Drug Metab Dispos, 2011).
# What was measured:
# [1] = Drug level in arrhythmia patient bile treated with amiodarone at 200 mg/day, po for 7 days by UPLC-Q/TOF mass spectrometry; format: ADME, organism-based; details: human, in vivo, 168 h
# Method in brief: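 Three arrhythmia patients (66-89 y, 1 male, 2 female) with T-tube drainage after hepatobiliary surgery. Bile collected from T-tube at 1-h intervals (about 10 ml) over 24 h, stored at -20°C. Glucuronides hydrolysed with β-glucuronidase in 1 M citrate pH 5.0, 37°C, 16 h. Profiled by UPLC-Q/TOF on HSS T3 column, formic acid/acetonitrile gradient, ES+, m/z 80–1000.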
# Liver microsome = experiment: Drug level in human liver microsomes assessed as compound formation treated with 50 uM amiodarone for 60 mins by UPLC-Q/TOF mass spectrometry in presence of NADPH; format: ADME; details: 1 h
# Method in brief: (§1)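 Pooled human liver microsomes at 1.0 mg/ml protein in 100 mM potassium phosphate pH 7.4, 37°C. Amiodarone 50 μM (DMSO 0.1% final). 3 min preincubation, then started with 2.0 mM NADPH. Stopped at 60 min with equal volume of ice-cold acetonitrile. Controls lacked NADPH or substrate. Duplicates. Analysed by UPLC-Q/TOF MS.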
# [2] = Drug level in human liver S9 fraction assessed as compound formation treated with 50 uM amiodarone for 60 mins by UPLC-Q/TOF mass spectrometry in presence of NADPH; format: ADME, subcellular; details: s9, 1 h
# Method in brief: as §1, with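 “S9” for “microsomes”, “2.0” for “1.0”, “Quenched” for “Stopped”, “Read-out” for “Analysed”, “MS and UPLC-UV.” for “MS.”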
# [3] = Retention time of the compound by UPLC-Q/TOF mass spectrometry; format: physicochemical
# Method in brief: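 UPLC on HSS T3 column (1.8 μm, 2.1 × 100 mm). Mobile phase 0.05% formic acid in water and in acetonitrile. Q/TOF detection in ES+ with leucine enkephalin lock mass.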
# [4] = Drug level in human liver S9 fraction assessed as compound formation treated with 50 uM amiodarone for 60 mins by LC-UV analysis in presence of NADPH; format: ADME, subcellular; details: s9, 1 h
# Method in brief: as §1, with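 “S9” for “microsomes”, “2.0” for “1.0”, “Quenched” for “Stopped”, “Read-out” for “Analysed”, “MS and UPLC-UV.” for “MS.”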
# [5] = Drug level in human liver S9 fraction assessed as alcohol dehydrogenase-mediated compound formation treated with 50 uM amiodarone for 60 mins by UPLC-Q/TOF mass spectrometry in presence of NADPH; format: ADME, subcellular; details: s9, 1 h
# Method in brief: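 Human liver S9 (2.0 mg/ml) in 100 mM potassium phosphate pH 7.4 at 37°C. Preincubated 10 min with or without 5 μM 4-methylpyrazole (final), then 50 μM amiodarone added. Incubated 60 min with 2.0 mM NADPH. Carboxylic acid metabolite compared by LC/MS between incubations with and without 4-MP. Duplicates.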
SMILES,Drug metabolism (Liver microsome),Drug metabolism [2],Retention_time [3] [min],Drug metabolism [4],Drug metabolism [5],Drug metabolism [1]
CCCCc1oc2ccccc2c1C(=O)c1ccc(OCCNCC)c(I)c1,metabolite_detected,metabolite_detected,16.2,,,metabolite_detected
CCN(CC)CCOc1c(I)cc(C(=O)c2c(CCCC(=O)O)oc3ccccc23)cc1I,,,14.2,,metabolite_detected,metabolite_detected
CCCCc1oc2ccccc2c1C(=O)c1cc(I)c(O)c(I)c1,metabolite_detected,metabolite_detected,16.3,,,metabolite_detected
CCN(CC)CCOc1ccc(C(=O)c2c(CCCC(=O)O)oc3ccccc23)cc1I,,metabolite_detected,13.3,,,metabolite_detected
CCN(CC)CCOc1c(I)cc(C(=O)c2c(CCCCO)oc3ccccc23)cc1I,metabolite_detected,metabolite_detected,14.3,,,metabolite_detected
CCCCc1oc2cc(O)ccc2c1C(=O)c1cc(I)c(OCCN(CC)CC)c(I)c1,metabolite_detected,metabolite_detected,15.5,,,metabolite_detected
CCN(CC)CCOc1c(I)cc(C(=O)c2c(CCC(C)O)oc3ccccc23)cc1I (stereo not drawn),metabolite_detected,metabolite_detected,14.5,,,metabolite_detected

# Continued, in another order:
Drug metabolism (Liver microsome),Drug metabolism [2],Retention_time [3] [min],Drug metabolism [4],Drug metabolism [5],SMILES,Drug metabolism [1]
metabolite_detected,metabolite_detected,17,metabolite_detected,,CCCCc1oc2ccccc2c1C(=O)c1cc(I)c(OCCNCC)c(I)c1 [DESETHYLAMIODARONE],metabolite_detected
,metabolite_detected,13.4,,,CCNCCOc1c(I)cc(C(=O)c2c(CCCC(=O)O)oc3ccccc23)cc1I,metabolite_detected
metabolite_detected,metabolite_detected,21.5,,,CCCCc1oc2ccccc2c1C(=O)c1cc(I)c(OCCO)c(I)c1,metabolite_detected
